Reference: publication PMC4461448 (Analytical biochemistry, 2015)
Where a SMILES comes first, the peptide text is derived from it. [ ]: non-standard residue; d: D form. Phe(4-CN) = N#Cc1ccc(C[C@H](N)C(=O)O)cc1

Experiments:
[1] = value belongs to the α-helical peptide, not the tripeptide; cited from earlier work
[2] = melittin, Gly residue at the N-terminus; cited from earlier work
[3] = pH titration via PheCN fluorescence to determine N-terminal pKa; type: physicochemical; details: 20 μM peptide, pH 2-12, 25 °C, excitation 275 nm
Outline: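 Peptides were HPLC-purified and mass-verified, and concentration was set optically from absorbance at 280 nm (ε 850 M−1 cm−1). Each pH was made by mixing peptide stocks in 25 mM H3PO4 and 25 mM NaOH, then read on a pH meter. Spectra were taken in a 1 cm cuvette at 1 nm resolution, 1 s/nm, with buffer background subtracted. Peak intensity was fitted to a two-state equation with linear acidic and basic baselines to give pKa (±0.1).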

| Molecule | N-terminal pKa value (pKaH) of an α-helical peptide with X at the N-terminus [1] | further results |
| --- | --- | --- |
| CSCC[C@H](N)C(=O)N[C@@H](Cc1ccc(C#N)cc1)C(=O)NCC(N)=O [M, reference compound] (H-Met-[Phe(4-CN)]-Gly-NH2) | 7.83 |  |
| N#Cc1ccc(C[C@H](NC(=O)[C@@H](N)CC(N)=O)C(=O)NCC(N)=O)cc1 [N] (H-Asn-[Phe(4-CN)]-Gly-NH2) | 7.07 |  |
| N#Cc1ccc(C[C@H](NC(=O)CN)C(=O)NCC(N)=O)cc1 [G, reference compound] (H-Gly-[Phe(4-CN)]-Gly-NH2) | 8.51 |  |
| N#Cc1ccc(C[C@H](NC(=O)[C@@H](N)CC(=O)O)C(=O)NCC(N)=O)cc1 [D] (H-Asp-[Phe(4-CN)]-Gly-NH2) | 8.25 |  |
| N#Cc1ccc(C[C@H](NC(=O)[C@@H](N)CCCCN)C(=O)NCC(N)=O)cc1 [K] (H-Lys-[Phe(4-CN)]-Gly-NH2) | 8.12 |  |
| melittin |  | N-terminal pKa of the amino group [2]: 7.85 |
| N#Cc1ccc(C[C@H](NC(=O)[C@@H]2CCCN2)C(=O)NCC(N)=O)cc1 [P] (H-Pro-[Phe(4-CN)]-Gly-NH2) | 8.85 |  |
| CC(=O)NCC(=O)N[C@@H](Cc1ccc(C#N)cc1)C(=O)NCC(N)=O [*GFCNG] (Ac-Gly-[Phe(4-CN)]-Gly-NH2) |  | pH dependence of PheCN fluorescence intensity (acid-base titration transition) [3]: does not show such a transition |
| C[C@H](N)C(=O)N[C@@H](Cc1ccc(C#N)cc1)C(=O)NCC(N)=O [A, reference compound] (H-Ala-[Phe(4-CN)]-Gly-NH2) | 8.35 |  |
| N#Cc1ccc(C[C@H](NC(=O)[C@@H](N)CO)C(=O)NCC(N)=O)cc1 [S] (H-Ser-[Phe(4-CN)]-Gly-NH2) | 7.63 |  |
| CC(C)[C@H](N)C(=O)N[C@@H](Cc1ccc(C#N)cc1)C(=O)NCC(N)=O [V] (H-Val-[Phe(4-CN)]-Gly-NH2) | 8.14 |  |
